From ChEMBL document CHEMBL5033992, “Discovery and Synthesis of a Pyrimidine-Based Aurora Kinase Inhibitor to Reduce Levels of MYC Oncoproteins” (J Med Chem, 2021)
Active and inactive are the calls of the source. No cut-off for these calls is given here.

Tests used:
[1] = AUC (0 to inf) in ICR mouse at 2 mg/kg, iv measured up to 24 hrs by LC-MS/MS analysis; format: ADME, organism-based; set-up: route intravenous, dose 2 mg/kg, time <=24; settings: ICR, in vivo
[2] = Inhibition of Histone H3 phosphorylation in human NCI-H446 cells xenografted in assessed as reduction in phosphorylation at Ser 10 residue at 100 mg/kg, po measured upto 8 hrs by western blot analysis relative to control
[3] = Half life in ICR mouse at 2 mg/kg, iv measured up to 24 hrs by LC-MS/MS analysis; format: ADME, organism-based; settings: in vivo
[4] = tested on: NCI-H446; assay: Anti-tumor activity against human NCI-H446 cells xenografted in athymic nu/nu nude mouse assessed as reduction in tumor volume at 50 mg/kg, po administered at 5 on-2-off for 3 weeks and further dosed 100 mg/kg, po for 4 th week relative to control; format: functional, organism-based; settings: time 4.0 weeks
Method in brief: (§1)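 Male athymic nu/nu mice, 6 weeks old, inoculated subcutaneously with 1 × 10⁶ NCI-H446 cells in saline with 50% Matrigel. Dosing IV or oral, vehicle 5% dimethylacetamide/95% PEG400, on a 5-on-2-off schedule for 2–4 weeks once tumors reached ≥200 mm³. Caliper volume = length × width²/2; tumors and body weight measured at least twice weekly. ANOVA with Student–Newman–Keuls, P < 0.05.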

[5] = Toxicity in athymic nu/nu nude mouse xenografted with NCI-H446 cells assessed as reduction in body weight at 50 to 100 mg/kg, po administered at 5 on-2-off for 2 to 4 weeks relative to control; format: organism-based; set-up: scale not given: the % may be the effect or the level left; settings: in vivo, dose lower 50 mg/kg, time lower 2 weeks, dose upper 100 mg/kg, time upper 4 weeks; method in brief: as §1
[6] = tested on: NCI-H446; assay: Anti-tumor activity against human NCI-H446 cells xenografted in athymic nu/nu nude mouse assessed as reduction in tumor volume at 50 to 100 mg/kg, po administered at 5 on-2-off for 2 to 4 weeks; format: functional, organism-based; settings: dose 50-100 mg/kg, time 2-4 weeks; method in brief: as §1
[7] = Clearance in ICR mouse at 2 mg/kg, iv measured up to 24 hrs by LC-MS/MS analysis; format: ADME, organism-based; settings: in vivo
[8] = Volume of distribution at steady state in ICR mouse at 2 mg/kg, iv measured up to 24 hrs by LC-MS/MS analysis; format: ADME, organism-based; settings: in vivo, read-out: Vdss
[9] = Toxicity in athymic nu/nu nude mouse xenografted with NCI-H446 cells assessed as reduction in body weight 50 mg/kg, po administered at 5 on-2-off for 3 weeks and further dosed 100 mg/kg, po for 4 th week relative to control; format: organism-based; set-up: scale not given: the % may be the effect or the level left; settings: in vivo, 672 h, at 50 to 100 mg/kg, dose 50-100 mg/kg, time 4 weeks; method in brief: as §1
[10] = Half life in ICR mouse at 10 mg/kg, po measured up to 24 hrs by LC-MS/MS analysis; format: ADME, organism-based; settings: in vivo
[11] = AUC (0 to inf) in ICR mouse at 10 mg/kg, po measured up to 24 hrs by LC-MS/MS analysis; format: ADME, organism-based; set-up: route oral, dose 10 mg/kg, time <=24; settings: in vivo
[12] = tested on: NCI-H446; assay: Induction of apoptosis in human NCI-H446 cells xenografted in athymic nu/nu nude mouse assessed as increase in cleaved PARP1 protein expression level at 100 mg/kg, po measured up to 24 hrs by Western blot analysis; settings: time hrs <=24
[13] = Tmax in ICR mouse at 10 mg/kg, po measured up to 24 hrs by LC-MS/MS analysis; format: ADME, organism-based; settings: in vivo
[14] = tested on: NCI-H446; assay: Induction of apoptosis in human NCI-H446 cells xenografted in athymic nu/nu nude mouse assessed as increase in cleaved CASP3 protein expression level at 100 mg/kg, po measured up to 24 hrs by IHC analysis; settings: time hrs <=24
[15] = tested on: NCI-H446; assay: Effect on cMYC protein expression level in human NCI-H446 cells xenografted in athymic nu/nu nude mouse at 100 mg/kg, po measured upto 24 hrs by western blot analysis relative to control; settings: time hrs <=24
[16] = Cmax in ICR mouse at 10 mg/kg, po measured up to 24 hrs by LC-MS/MS analysis; format: ADME, organism-based; set-up: route oral, dose 10 mg/kg, time <=24; settings: in vivo
[17] = tested on: SK-N-BE(2); assay: Down regulation of Cyclin B1 expression in human SKNBE2 cells at 50 to 1000 nM after 24 hrs by Western blot analysis; format: functional, cell-based; settings: dose 50-1000 nM
Method in brief: (§2)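 Cells treated with compound at various concentrations for 24 h, then washed in PBS, lysed in Laemmli buffer and boiled 10 min. Lysates run on SDS-PAGE, transferred to PVDF and probed with antibodies, then AP- or HRP-conjugated secondaries with chemiluminescent detection. Loading control β-actin. NCI-H82 grown in RPMI1640 and SK-N-BE(2) in MEM, each with 10% FBS. Relative levels quantified from triplicate experiments.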

[18] = tested on: NCI-H209; assay: Growth inhibition of human NCI-H209 cells assessed as reduction in cell viability after 72 hrs by PrestoBlue Cell Viability assay; format: functional, cell-based; settings: NCI-H209, 72 h
Method in brief: (§3)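 Cells seeded at 5000–10,000 per well; after 24 h, treated with an eight-point titration from 0 to 10 μM in triplicate. After 72 h exposure, viability read by PrestoBlue fluorescence, and IC50 computed from the titration. SCLC lines grown in RPMI1640 and SK-N-BE(2) in MEM, each with 10% FBS.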

[19] = tested on: NCI-H82; assay: Inhibition of Histone H3 phosphorylation in human NCI-H82 cells assessed as reduction in phosphorylation at Ser 10 residue at 50 to 1000 nM after 24 hrs by Western blot analysis; format: cell-based; settings: dose 50-1000 nM; method in brief: as §2
[20] = molecular target: T1, Aurora kinase A (Homo sapiens) (UniProt O14965); settings: SKNBE2, dose 50-1000 nM, time 24.0 hrs
T1 sequence (whole entry): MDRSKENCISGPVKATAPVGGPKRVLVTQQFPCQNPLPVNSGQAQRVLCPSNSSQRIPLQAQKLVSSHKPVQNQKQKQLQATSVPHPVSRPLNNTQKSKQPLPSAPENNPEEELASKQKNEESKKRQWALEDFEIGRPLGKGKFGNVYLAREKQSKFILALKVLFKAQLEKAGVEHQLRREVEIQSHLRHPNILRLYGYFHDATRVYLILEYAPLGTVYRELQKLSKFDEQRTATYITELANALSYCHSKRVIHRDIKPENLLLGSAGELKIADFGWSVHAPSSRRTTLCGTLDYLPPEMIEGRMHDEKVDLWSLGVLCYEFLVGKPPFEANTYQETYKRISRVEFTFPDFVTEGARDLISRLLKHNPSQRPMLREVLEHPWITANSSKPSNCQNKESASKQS

[21] = tested on: NCI-H526; assay: Growth inhibition of human NCI-H526 cells assessed as reduction in cell viability after 72 hrs by PrestoBlue Cell Viability assay; format: functional, cell-based; settings: NCI-H526, 72 h; method in brief: as §3
[22] = Toxicity in athymic nu/nu nude mouse xenografted with NCI-H446 cells assessed as reduction in body weight at 50 mg/kg, iv administered at 5 on-2-off for 2 to 4 weeks relative to control; format: organism-based; set-up: scale not given: the % may be the effect or the level left; settings: in vivo, time 2-4 weeks; method in brief: as §1
[23] = Oral bioavailability in ICR mouse at 10 mg/kg measured up to 24 hrs by LC-MS/MS analysis; format: ADME, organism-based; settings: in vivo
[24] = tested on: SK-N-BE(2); assay: Growth inhibition of human SKNBE2 cells assessed as reduction in cell viability after 24 hrs by PrestoBlue Cell Viability assay; settings: SKNBE2, 24 h
[25] = tested on: SKNBE2; assay: Inhibition of Histone H3 phosphorylation in human SKNBE2cells assessed as reduction in phosphorylation at Ser 10 residue at 50 to 1000 nM after 24 hrs by Western blot analysis; settings: dose 50-1000 nM; method in brief: as §2
[26] = tested on: NCI-H82; assay: Down regulation of cMYC protein expression level in human NCI-H82 cells at 1 uM incubated for 2 to 4 hrs in presence of MG132 by Western blot analysis; format: functional, cell-based; settings: time 2-4 hrs
[27] = molecular target: Aurora kinase B (Homo sapiens) (UniProt Q96GD4); assay: Inhibition of Aurora B phosphorylation in human SKNBE2 cells assessed as reduction in phosphorylation at Thr 232 residue at 50 to 1000 nM after 24 hrs by Western blot analysis; format: cell-based; settings: dose 50-1000 nM; method in brief: as §2
[28] = tested on: NCI-H82; assay: Induction of cell cycle arrest in human NCI-H82 cells at 1 uM after 24 hrs by Propidium iodide staining based flow cytometric analysis; format: functional
[29] = Growth inhibition of human NCI-H841 cells assessed as reduction in cell viability after 72 hrs by PrestoBlue Cell Viability assay; format: functional, cell-based; settings: NCI-H841, 72 h; method in brief: as §3
[30] = tested on: NCI-H82; assay: Down regulation of Cyclin B1 expression in human NCI-H82 cells at 50 to 1000 nM after 24 hrs by Western blot analysis; format: functional, cell-based; settings: dose 50-1000 nM; method in brief: as §2
[31] = molecular target: T1, Aurora kinase A (Homo sapiens); settings: NCI-H82, dose 50-1000 nM, time 24.0 hrs
[32] = molecular target: Aurora kinase B (Homo sapiens) (UniProt Q96GD4); assay: Inhibition of Aurora B phosphorylation in human NCI-H82 cells assessed as reduction in phosphorylation at Thr 232 residue at 50 to 1000 nM after 24 hrs by Western blot analysis; format: cell-based; settings: dose 50-1000 nM; method in brief: as §2

Aurora kinase B (Homo sapiens), sequence (Q96GD4 whole entry): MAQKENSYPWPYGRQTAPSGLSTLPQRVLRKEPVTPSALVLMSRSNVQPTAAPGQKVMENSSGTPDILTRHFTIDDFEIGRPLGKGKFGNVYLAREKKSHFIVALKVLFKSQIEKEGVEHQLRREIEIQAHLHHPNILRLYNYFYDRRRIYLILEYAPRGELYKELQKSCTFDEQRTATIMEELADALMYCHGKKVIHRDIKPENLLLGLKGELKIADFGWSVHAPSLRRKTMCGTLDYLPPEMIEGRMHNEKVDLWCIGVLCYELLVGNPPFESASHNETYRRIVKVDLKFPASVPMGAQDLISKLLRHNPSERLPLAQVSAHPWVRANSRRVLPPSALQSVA

## CCC(=O)n1nc(C)cc1Nc1cc(N2CCN(CC)CC2)nc(N[C@H]2CCN(C(=O)c3ccc(Cl)cc3F)C2)n1
[1]
  AUC(0-inf): 1410 ng·h/mL
[2]
  inhibition in vivo at 100 mg/kg: > 90%
[3]
  half-life: 288 min
[4]
  Activity: Active
[5]
  Activity: < 5%
[6]
  Activity: Dose-Dependent Effect
[7]
  clearance: 21.3 mL/min/kg
[8]
  Vd: 3.4 L/kg
[9]
  Activity: < 5%
[10]
  half-life: 162 min
[11]
  AUC(0-inf): 4400 ng·h/mL
[12]
  Activity: Active
[13]
  Tmax: 18 min
[14]
  Activity: Active
[15]
  Activity: Active
[16]
  Cmax: 2080 ng/mL

## CCN1CCN(c2cc(Nc3cc(C)[nH]n3)nc(N[C@H]3CCN(C(=O)c4ccc(Cl)cc4F)C3)n2)CC1
[1]
  AUC(0-inf): 703 ng·h/mL
[3]
  half-life: 240 min
[17]
  Activity: Active
[18]
  IC50: 20.7 nM
[19]
  inhibition: Active
[20]
  inhibition: Dose-Dependent Effect
[7]
  clearance: 53.7 mL/min/kg
[21]
  IC50: < 100 nM
[8]
  Vd: 11.3 L/kg
[22]
  Activity: < 5%
[23]
  bioavailability: 16.8%
[10]
  half-life: 96 min
[24]
  IC50: 1 nM
[11]
  AUC(0-inf): 533 ng·h/mL
[25]
  inhibition: Active
[26]
  Activity: inactive
[27]
  inhibition: Dose-Dependent Effect
[13]
  Tmax: 60 min
[28]
  Activity: Active
[29]
  IC50: 2090 nM
[30]
  Activity: Active
[31]
  inhibition: Dose-Dependent Effect
[32]
  inhibition: Dose-Dependent Effect
[16]
  Cmax: 395 ng/mL
